From ChEMBL document CHEMBL2086383, “Antitumor agents. 293. Nontoxic dimethyl-4,4'-dimethoxy-5,6,5',6'-dimethylenedioxybiphenyl-2,2'-dicarboxylate (DDB) analogues chemosensitize multidrug-resistant cancer cells to clinical anticancer drugs” (J Med Chem, 2012)
The source made the active and inactive calls. The calls are words filed in the database; no cut-off is given here.

What was measured:
Format in all cases: cell-based
[1] = test system: NIH3T3; assay: Inhibition of human P-gp-mediated multidrug-resistance in mouse NIH3T3 MDR cells assessed as potentiation of in vincristine-induced cytotoxic activity at 10 uM after 72 hrs by SRB assay; conditions: Mus musculus cells expressing human P-gp
[2] = test system: A549; assay: Antiproliferative activity against human A549 cells after 72 hrs by SRB assay; conditions: Homo sapiens, A549, 72 h
Outline: (§1)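 SRB assay. Cells at 3–5 × 10^3/well were exposed to a range of sample concentrations for 72 h. They were fixed in 50% TCA for 30 min, stained with 0.04% SRB for 30 min, and the dye was dissolved in 10 mM Tris base. Absorbance read at 515 nm. Medium was RPMI 1640 with 10% FBS at 37 °C, 5% CO2. KBvin cells were kept in 100 nM vincristine.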

[3] = Antiproliferative activity against human multidrug-resistant KBVIN cells after 72 hrs by SRB assay; conditions: Homo sapiens, KBVIN; outline: as §1
[4] = test system: NIH3T3; assay: Inhibition of human P-gp-mediated multidrug-resistance in mouse NIH3T3 MDR cells assessed as potentiation of in paclitaxel-induced cytotoxic activity at 10 uM after 72 hrs by SRB assay; conditions: human P-gp expressed in mouse cells
[5] = test system: DU-145; assay: Antiproliferative activity against human DU145 cells after 72 hrs by SRB assay; conditions: Homo sapiens, DU-145, 72 h; outline: as §1
[6] = test system: KB; assay: Antiproliferative activity against human KB cells after 72 hrs by SRB assay; conditions: Homo sapiens, KB; outline: as §1
[7] = test system: KBVIN; assay: Inhibition of P-gp-mediated multidrug-resistance in human KBVIN cells assessed as fold decrease in vincristine IC50 for cytotoxic activity at 10 uM after 72 hrs by SRB assay relative to control
Outline: (§2)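 KBvin cells were exposed to graded concentrations of anticancer drug (doxorubicin, paclitaxel or vincristine), alone or with 10 μM test compound, for 72 h. Growth was read by SRB assay. IC50 was found by log-linear interpolation. Reversal fold = IC50 (drug alone) / IC50 (drug + compound). Verapamil was the positive control. Each experiment was run at least three times.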

[8] = molecular target: ATP-dependent translocase ABCB1 (Homo sapiens, UniProt P08183); assay: Inhibition of P-gp over expressed in human multidrug-resistant KBVIN cells assessed as intracellular accumulation of doxorubicin at 10uM after 3 hrs by fluorescence microplate reader analysis relative to control
ATP-dependent translocase ABCB1, sequence (P08183 whole entry): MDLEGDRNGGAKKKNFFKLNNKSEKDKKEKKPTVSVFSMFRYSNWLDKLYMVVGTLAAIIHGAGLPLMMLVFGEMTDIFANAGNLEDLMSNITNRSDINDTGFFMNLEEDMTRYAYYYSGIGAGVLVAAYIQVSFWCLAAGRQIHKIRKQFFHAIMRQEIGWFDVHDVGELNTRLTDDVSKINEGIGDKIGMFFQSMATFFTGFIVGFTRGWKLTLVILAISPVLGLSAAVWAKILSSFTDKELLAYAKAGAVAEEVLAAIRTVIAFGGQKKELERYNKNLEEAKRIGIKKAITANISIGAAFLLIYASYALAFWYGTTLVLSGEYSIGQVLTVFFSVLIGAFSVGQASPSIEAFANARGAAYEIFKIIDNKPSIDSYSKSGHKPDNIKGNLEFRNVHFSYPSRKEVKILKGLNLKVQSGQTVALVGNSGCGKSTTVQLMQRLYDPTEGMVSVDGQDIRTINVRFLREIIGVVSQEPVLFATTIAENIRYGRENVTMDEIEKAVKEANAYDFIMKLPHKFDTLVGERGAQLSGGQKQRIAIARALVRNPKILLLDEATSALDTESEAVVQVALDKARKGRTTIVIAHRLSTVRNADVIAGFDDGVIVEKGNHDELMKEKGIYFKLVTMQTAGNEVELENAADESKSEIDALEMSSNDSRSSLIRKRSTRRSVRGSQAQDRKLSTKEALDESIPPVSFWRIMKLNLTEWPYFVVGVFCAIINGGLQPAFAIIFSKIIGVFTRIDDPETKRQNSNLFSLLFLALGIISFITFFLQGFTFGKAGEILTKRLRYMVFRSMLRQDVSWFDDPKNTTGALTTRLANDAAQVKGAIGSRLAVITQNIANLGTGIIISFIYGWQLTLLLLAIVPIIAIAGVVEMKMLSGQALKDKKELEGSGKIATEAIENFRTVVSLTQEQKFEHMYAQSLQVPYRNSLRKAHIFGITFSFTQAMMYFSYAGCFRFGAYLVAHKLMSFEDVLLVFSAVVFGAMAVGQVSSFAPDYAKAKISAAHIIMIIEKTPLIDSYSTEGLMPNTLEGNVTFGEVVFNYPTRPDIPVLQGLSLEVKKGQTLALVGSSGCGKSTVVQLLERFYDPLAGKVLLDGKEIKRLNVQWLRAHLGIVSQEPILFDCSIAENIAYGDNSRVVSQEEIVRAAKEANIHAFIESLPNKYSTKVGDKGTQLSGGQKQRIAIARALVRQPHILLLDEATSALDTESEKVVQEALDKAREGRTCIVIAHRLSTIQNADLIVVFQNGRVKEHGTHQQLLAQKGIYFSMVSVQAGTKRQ
Outline: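 KBvin cells at 5 × 10^3/well were pretreated with compound for 1 h, then given doxorubicin (10 μM final) for 3 h. Cells were washed with ice-cold PBS and lysed in 1% SDS/PBS. Verapamil or CsA served as positive control.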

[9] = test system: KBVIN; assay: Inhibition of P-gp-mediated multidrug-resistance in human KBVIN cells assessed as fold decrease in doxorubicin IC50 for cytotoxic activity at 10 uM after 72 hrs by SRB assay relative to control; outline: as §2
[10] = test system: KBVIN; assay: Inhibition of P-gp-mediated multidrug-resistance in human KBVIN cells assessed as fold decrease in paclitaxel IC50 for cytotoxic activity at 10 uM after 72 hrs by SRB assay relative to control; outline: as §2
[11] = test system: KBVIN; assay: Inhibition of P-gp-mediated multidrug-resistance in human KBVIN cells assessed as […] of paclitaxel-induced cell survival rate at 10 uM after 72 hrs by SRB assay

Structure (SMILES)	IC50 [2] [µM]	IC50 [5] [µM]	IC50 [6] [µM]	fold change (FC) [8]	inhibition [1]	IC50 [3] [µM]	inhibition [4]	fold change (FC) [7]	fold change (FC) [9]	fold change (FC) [10]	inhibition [11]
COc1cc(COC(=O)c2ccccc2)c(-c2c(COC(=O)c3ccccc3)cc(OC)c3c2OCO3)c2c1OCO2	> 100	> 100	> 100	1.2	Active	> 100	Active	101	9	167	–
COc1ccc(C(=O)OCc2cc(OC)c3c(c2-c2c(COC(=O)c4ccc(OC)c(OC)c4)cc(OC)c4c2OCO4)OCO3)cc1OC	> 100	> 100	> 100	1.2	Active	> 100	Active	202	21	89	–
C/C=C/C=C/C(=O)OCc1cc(OC)c2c(c1-c1c(COC(=O)/C=C/C=C/C)cc(OC)c3c1OCO3)OCO2	> 100	> 100	> 100	1.2	Active	> 100	Active	54	3	21	–
C/C=C/C(=O)OCc1cc(OC)c2c(c1-c1c(COC(=O)/C=C/C)cc(OC)c3c1OCO3)OCO2	> 100	> 100	> 100	1.2	Active	> 100	Active	230	4	102	–
CCC(C)C(=O)OCc1cc(OC)c2c(c1-c1c(COC(=O)C(C)CC)cc(OC)c3c1OCO3)OCO2 (racemic)	> 100	> 100	> 100	1.2	Active	> 100	Active	70	21	26	–
COc1cc(COC(=O)c2ccc(C)cc2)c(-c2c(COC(=O)c3ccc(C)cc3)cc(OC)c3c2OCO3)c2c1OCO2	> 100	> 100	> 100	1.2	Active	> 100	Active	51	11	27	–
CCC(=O)OCc1cc(OC)c2c(c1-c1c(COC(=O)CC)cc(OC)c3c1OCO3)OCO2	> 100	> 100	> 100	1.2	Active	> 100	Active	31	4	12	–
COc1c(Br)c(C(=O)O)c(-c2c3c(c(OC)c(Br)c2C(=O)O)OCO3)c2c1OCO2	> 100	> 100	> 100	–	–	> 100	–	–	–	–	–
COc1cc(COC(=O)C(C)C)c(-c2c(COC(=O)C(C)C)cc(OC)c3c2OCO3)c2c1OCO2	> 100	> 100	> 100	1.2	Active	> 100	Active	61	7	21	–
COc1cc(COC(=O)CC(C)C)c(-c2c(COC(=O)CC(C)C)cc(OC)c3c2OCO3)c2c1OCO2	> 100	> 100	> 100	1.2	Active	> 100	Active	79	6	112	–
CCCC(=O)OCc1cc(OC)c2c(c1-c1c(COC(=O)CCC)cc(OC)c3c1OCO3)OCO2	> 100	> 100	> 100	1.2	Active	> 100	Active	50	4	32	–

The next lines start with results.

IC50 [2] [µM]	IC50 [5] [µM]	IC50 [6] [µM]	fold change (FC) [8]	Structure (SMILES)	inhibition [1]	IC50 [3] [µM]	inhibition [4]	fold change (FC) [7]	fold change (FC) [9]	fold change (FC) [10]	inhibition [11]
> 100	> 100	> 100	1.2	CCCC(C)C(=O)OCc1cc(OC)c2c(c1-c1c(COC(=O)C(C)CCC)cc(OC)c3c1OCO3)OCO2 (racemic)	Active	> 100	Active	53	31	25	–
> 100	> 100	> 100	–	COc1c(Br)c(COC(=O)c2ccccc2)c(-c2c(COC(=O)c3ccccc3)c(Br)c(OC)c3c2OCO3)c2c1OCO2	–	> 100	–	–	–	–	–
> 100	> 100	> 100	–	COc1c2c(c3c(c1Br)c(=O)oc(=O)c1c(Br)c(OC)c4c(c13)OCO4)OCO2	–	> 100	–	–	–	–	inactive
> 100	> 100	> 100	–	COc1cc(COC(=O)c2ccc(C(F)(F)F)nc2)c(-c2c(COC(=O)c3ccc(C(F)(F)F)nc3)cc(OC)c3c2OCO3)c2c1OCO2	–	> 100	–	–	–	–	inactive
> 100	> 100	> 100	1.2	COc1ccc(C(=O)OCc2cc(OC)c3c(c2-c2c(COC(=O)c4ccc(OC)cc4)cc(OC)c4c2OCO4)OCO3)cc1	Active	> 100	Active	50	11	27	–
> 100	> 100	> 100	1.2	CCCCC(=O)OCc1cc(OC)c2c(c1-c1c(COC(=O)CCCC)cc(OC)c3c1OCO3)OCO2	Active	> 100	Active	161	9	24	–
> 100	> 100	> 100	1.2	COc1cc(COC(=O)C2CCCCC2)c(-c2c(COC(=O)C3CCCCC3)cc(OC)c3c2OCO3)c2c1OCO2	Active	> 100	Active	239	30	24	–
> 100	> 100	> 100	1.2	COc1cc(COC(=O)C2CCCC2)c(-c2c(COC(=O)C3CCCC3)cc(OC)c3c2OCO3)c2c1OCO2	Active	> 100	Active	310	23	20	–
–	–	–	1.2	COc1cccc2c1C(=O)c1c(O)c3c(c(O)c1C2=O)C[C@@](O)(C(=O)CO)C[C@@H]3O[C@H]1C[C@H](N)[C@H](O)[C@H](C)O1 [DOXORUBICIN]	–	–	–	–	–	–	–
> 100	> 100	> 100	1.2	COc1cc(COC(=O)C=C(C)C)c(-c2c(COC(=O)C=C(C)C)cc(OC)c3c2OCO3)c2c1OCO2	Active	> 100	Active	560	7	326	–
